# An excerpt weighted towards active compounds, which were near 3.5% of everything screened.
# MrgX1 PAM: positive allosteric modulators of MrgX1, primary screen, HEK293 cells, Fluo-4 calcium flux; hit rate 0.63% among 310,000; AID 588675, 2011; B-score at 10 µM; FDSS; stronger effect = higher value;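 active = plate-corrected calcium response at least 3 library SD above typical, normal starting fluorescence, not activating the receptor alone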;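 note: compound read alongside a low EC10 to EC30 dose of BAM8-22 agonist; peak minus trough fluorescence over baseline measured at the second addition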
# Target sequence (Q96LB2 whole entry, looked up): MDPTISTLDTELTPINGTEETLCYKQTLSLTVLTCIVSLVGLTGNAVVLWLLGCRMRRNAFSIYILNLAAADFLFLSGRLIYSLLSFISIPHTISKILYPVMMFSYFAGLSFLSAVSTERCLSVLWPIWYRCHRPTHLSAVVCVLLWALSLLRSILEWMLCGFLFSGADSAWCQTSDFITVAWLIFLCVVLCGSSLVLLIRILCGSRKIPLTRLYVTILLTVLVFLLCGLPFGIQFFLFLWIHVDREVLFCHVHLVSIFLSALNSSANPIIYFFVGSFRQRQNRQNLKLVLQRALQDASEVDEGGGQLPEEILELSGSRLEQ
# MrgX1 ag: agonists of human MrgX1 receptor, primary screen, HEK293 cells, Fluo-4 calcium flux; Mas-related G-protein coupled receptor member X1 (Homo sapiens), Q96LB2; Fluo-4 calcium fluorescence, agonist mode; stronger effect = higher value; B-score at 10 µM; hit rate 0.44% among 310,000;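 active = calcium response B-score plate-corrected fluorescence ratio at least 3 library SD, with starting fluorescence B-score inside 5 SD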
#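 Test system: HEK293 cells stably expressing human MrgX1 receptor; Input: fifteen thousand cells per well; Dosing: compound delivered in addition one of three; Schedule: overnight seeding, then 1 h dark dye loading; Technique: Fluo-4 NW calcium fluorescence; Measure: B-scored fluorescence response ratio; Controls: positive and negative controls per plate.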
# RGS4 inh: RGS4 inhibitors, primary screen, cell-based, HEK293 M3R inducible RGS4, calcium flux; Regulator of G-protein signaling 4 (Homo sapiens), P49798; Fluo-4 calcium flux; stronger effect = higher value; triggered by carbachol at its EC20; B-score at 10 µM; hit rate 0.45% among 310,000;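 active = B-score, a plate-corrected calcium signal, over three deviations above library mean, with baseline fluorescence within five deviations of library mean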;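 note: RGS4 expression induced by doxycycline in cells with stable M3 receptor; B-score is computed from the integrated fluorescence ratio over baseline after carbachol; higher B-score means a larger calcium signal and so more RGS4 inhibition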
# Target sequence (P49798 whole entry, looked up): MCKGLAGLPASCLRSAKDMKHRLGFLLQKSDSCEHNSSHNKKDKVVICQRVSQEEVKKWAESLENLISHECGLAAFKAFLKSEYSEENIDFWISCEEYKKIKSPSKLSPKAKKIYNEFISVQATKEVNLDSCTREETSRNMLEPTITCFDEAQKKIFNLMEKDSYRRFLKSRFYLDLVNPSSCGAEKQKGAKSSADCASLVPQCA
# MrgX1 antagonist: antagonists of human MrgX1 receptor, primary screen, HEK293 cells, Fluo-4 calcium flux. B-score at 10 µM. AID 588676, 2011. Mas-related G-protein coupled receptor member X1 (Homo sapiens), Q96LB2. hit rate 1.3% among 310,000. BAM8-22 antagonism; stronger effect = lower value;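 active = calcium-response B-score plate-corrected more than 3 library SD below zero, starting fluorescence within 5 deviations, no agonist response on first addition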;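 note: peak minus trough fluorescence over baseline after final BAM8-22 challenge near maximal dose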
# RGS4 pot: RGS4 potentiators or activators, primary screen, cell-based, HEK293 M3R inducible RGS4, calcium flux; carbachol calcium flux Fluo4; stronger effect = lower value; B-score at 10 µM; hit rate 0.92% among 310,000; AID 463111, 2010;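 active = B-score of the integrated calcium signal more than 4 SD below the library mean, with starting fluorescence not abnormally high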;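 note: negative B-score means reduced calcium response which marks RGS4 activation or potentiation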
#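 Reagent: ECmax carbachol challenge; Test system: M3R-expressing HEK293 line, RGS4 induced by doxycycline; Schedule: overnight RGS4 induction, 30 min dye load 37 °C, 20 min compound RT; Detection: calcium dye Fluo4 fluorescence; Read-out: Agonist-evoked peak-minus-minimum fluorescence over baseline, integrated ratio, B score.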
# Active calls of the source: *; i = inactive; . = not tested or not shown.
SMILES,MrgX1 PAM,MrgX1 ag,RGS4 inh,MrgX1 antagonist,RGS4 pot
CNC(=O)CSc1nnc(NC(=O)C2CC(=O)N(c3ccccc3OC)C2)s1 (centres undefined),i,i,i,i,i
CCOc1ccc(N=c2scc(-c3ccc(OC)cc3)n2CCO)cc1,i,i,i,i,i
O=C(CSc1nccc(=O)[nH]1)NN(c1ccccc1)c1ccccc1,i,i,i,i,i
Cc1[nH]n(-c2ccccc2)c(=O)c1Sc1ccc(Cl)cc1,i,i,i,i,i
CC(=O)NC(=S)Nc1ccc([N+](=O)[O-])cc1C,i,i,i,-8*,i
N#Cc1ccc(C(=O)Nc2nnc(-c3cccs3)o2)cc1,i,i,i,i,i
Cc1sc2ncnc(NCC(O)c3ccc([N+](=O)[O-])cc3)c2c1C (centres undefined),i,i,i,-5*,i
COc1ccc(-c2nn(-c3ccccc3)cc2/C=C2/SC(=S)N(CCC(=O)O)C2=O)cc1,i,i,i,-6*,-7.2*
Cc1ccc(/C=C2\SC(=S)N(CCCC(=O)Nc3ccccc3C(=O)O)C2=O)cc1,i,i,i,-5.4*,i
C=C(C)CSc1nc2sc3c(c2c(=O)n1-c1ccccc1)CCN(C)C3,i,i,i,i,-7.5*
Cc1onc(-c2ccccc2)c1C(=O)Nc1ncc([N+](=O)[O-])s1,i,i,i,-4.5*,i
Cc1nn(Cc2ccccc2)c(Cl)c1/C=C/C(=O)OC(C)C(=O)N1CCCC1 (centres undefined),i,i,i,-5.9*,i
O=c1oc2ccccc2cc1-c1nc2c(s1)CCc1ccccc1-2,i,i,i,-6.8*,i
Cc1cc(OC(=O)c2ccccc2Cl)cc(=O)n1C,10*,i,i,i,i
CCCCN(C(=O)C1CC(=O)N(Cc2ccc(C)cc2)C1)c1c(N)n(CC(C)C)c(=O)[nH]c1=O (centres undefined),i,i,i,-7.2*,i
CN(C)c1ccc(C=C2C(=O)OC(C)(C)OC2=O)cc1,i,i,i,i,i
NS(=O)(=O)c1ccc(CCNC(=O)COC(=O)CN2C(=O)C3CCCCC3C2=O)cc1 (centres undefined),i,i,i,i,i
O=C1/C(=C/c2ccccc2)CCC1C1CCCC1 (centres undefined),i,i,i,i,i
Fc1ccc(C(CCCn2nnc(-c3cccnc3)n2)c2ccc(F)cc2)cc1,i,i,i,i,-8.7*
Cc1ccc(C2=Nc3ccccc3N(C(=O)c3ccccc3)C(C)C2)cc1 (centres undefined),i,i,i,-8.9*,i
CN1CCCN(c2ncnc3scc(-c4ccc(F)cc4)c23)CC1,i,i,i,i,i
CC(C)n1c(CSCc2ccc(Cl)cc2Cl)n[nH]c1=S,i,i,i,i,i
Cc1nn(-c2ccccc2)c(Cl)c1/C=C1/C(=N)N2N=C(C(C)C)SC2=NC1=O,9.6*,i,i,i,i
Cc1ccc(C(=O)NCC(=O)N2CCC(Cc3ccccc3)CC2)cc1,i,i,i,i,i
CCC(O)CNc1nc(SC)nc2sc3c(c12)CCN(C)C3 (centres undefined),i,i,i,i,-7.2*
SMILES,MrgX1 PAM,MrgX1 ag,RGS4 inh,MrgX1 antagonist,RGS4 pot
CC1(C)[C@@H](O)CC[C@]2(C)C3C(O)C=C4[C@H]5C[C@@](C)(C(=O)O)CC[C@]5(C)CC[C@]4(C)[C@]3(C)CC[C@@H]12 (some centres undefined),i,29*,i,i,i
CCN1C(=O)CSC1=NC12CC3CC(CC(C3)C1)C2,i,i,i,i,i
COc1cccc(/C=N/NC(=O)c2ccoc2C)c1,i,i,i,i,-8.5*
O=C1CC(=Nc2ccccc2)NN1c1ccccc1,7.4*,i,i,i,i
COc1cc(/C=C2\SC(=S)N(C(Cc3ccccc3)C(=O)O)C2=O)ccc1O (centres undefined),i,56*,i,i,i
CC(C)(C)C(=O)Nc1ccccc1N1CCN(c2ccc(F)cc2)CC1,i,i,i,i,i
N#C/C(=C\c1cccs1)Sc1nc2ccccc2s1,i,i,i,-5.3*,i
CCOc1ccc(C=O)cc1CN1CCCCC1,i,i,i,-5.8*,i
COc1ccccc1-c1cnn2c(NCc3ccccc3)cc(C)nc12,i,i,i,i,-7.3*
CCc1cc2c(=O)n(CC)c(SC(C)C(=O)Nc3c(C)n(C)n(-c4ccccc4)c3=O)nc2s1 (centres undefined),i,i,i,i,i
O=C(c1ccccc1F)N1CCN(c2cccc(C(F)(F)F)c2)CC1,i,i,i,i,i
NS(=O)(=O)c1ccc(-n2nncc2-c2ccco2)cc1,i,i,i,i,i
O=C(NCCCN1CCCC1)c1ccc2c(c1)N(Cc1ccccc1F)C(=O)c1ccccc1S2=O (centres undefined),i,i,i,i,i
CCCNC(=O)c1ccc(N2CCC3(CC2)CC(c2cccc(Br)c2)=NO3)c(NC(=O)c2ccc(Cl)c([N+](=O)[O-])c2)c1,i,i,i,i,i
Cn1cccc1CC(=O)N/N=C/c1ccc(Cl)cc1,11*,i,i,i,i
COc1cc(/C=C2\C(=N)N3N=C(S(C)(=O)=O)SC3=NC2=O)ccc1OCCOc1ccc(C)cc1,i,i,i,i,-7.2*
COC(=O)c1cc2c(=O)c3ccccc3oc2nc1/C=C/N(C)C,i,68*,i,i,i
O=C(NN1C(=O)/C(=C/C=C/c2ccco2)SC1=S)c1ccccc1O,i,i,i,-4.6*,i
CN(C(=O)c1ccncc1)C1CCCCC1,i,i,i,i,i
Cc1cccc(NC(=O)C23CCC(C)(/C(=N/O)C2)C3(C)C)c1 (centres undefined),i,i,i,-5.8*,i
COc1cc(/C=C2\CCC/C(=C\c3ccc(O)c(OC)c3)C2=O)ccc1O,i,i,i,-5.7*,-9.9*
Cc1cc(C)c(C)c(S(=O)(=O)N2CCC(C(=O)OCC(=O)N3c4ccccc4NC(=O)C3(C)C)CC2)c1C,i,i,i,i,-7*
CCN(CC(=O)Nc1ccc2c(c1)OCCO2)C(=O)/C=C/c1ccccc1,i,i,i,i,i
O=C(N1CCN(c2ccccn2)CC1)N1c2ccccc2Sc2ccccc21,i,i,i,i,-7.4*
Cc1ccc(NNC(=O)c2ccno2)cc1C,i,i,i,i,-7.5*
CC1(C)C(=O)CC[C@@]2(C)[C@H]1CC[C@@]1(C)CC3=C(CC[C@@H]12)[C@@]1(C)CCC(=O)C(C)(C)[C@@H]1CC3,i,i,.,i,.
O=C(COC(=O)Cc1ccc(Cl)cc1)Nc1ccc(OC(F)F)cc1,i,i,i,i,i

# Bioassay records from PubChem BioAssay.
